The source made the active and inactive calls. The rule behind the calls is not given here.
How the values were obtained:
Liver microsome [1] = assay: Induction of mitochondrial function disruption in Wistar Han rat liver mitochondria energized with succinate assessed as adenosine diphosphate/O ratio measured at 0.333 ug/mg of protein (reference value: 2.3 +/- 0.2 no_unit); format: functional
Liver microsome [2] = assay: Induction of mitochondrial function disruption in Wistar Han rat liver mitochondria energized with succinate assessed as respiratory control ratio measured at 0.667 ug/mg of protein (reference value: 4.1 +/- 0.5 no_unit); format: functional
Liver microsome [3] = assay: Induction of mitochondrial function disruption in Wistar Han rat liver mitochondria energized with succinate assessed as respiratory control ratio measured at 0.333 ug/mg of protein (reference value: 4.1 +/- 0.5 no_unit); format: functional
[4] = Induction of mitochondrial function disruption in Wistar Han rat liver mitochondria energized with succinate assessed as adenosine diphosphate/O ratio measured at 0.667 ug/mg of protein (reference value: 2.3 +/- 0.2 no_unit); format: functional
[5] = Cell cycle arrest against human Hs578T cells assessed as decrease in cells at S phase at 0.5 ug/ml after 24 to 48 hrs by propidium iodide staining based flow cytometry; format: functional; conditions: Hs-578T
Method in brief: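 Log-phase Hs578T cells exposed 24 and 48 h to 0.5 μg/ml. Adherent plus floating cells fixed in cold 70% ethanol, kept overnight at -20°C, washed into PBS-T (132 mM NaCl, 4 mM KCl, 1.2 mM NaH2PO4, 0.1% Tween). Treated with 20 μg/ml RNase for 45 min at 37°C, then propidium iodide for 30 min at 37°C. Phase percentages read by flow cytometry. Mean ± SEM, 5 experiments.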

Liver microsome [6] = assay: Induction of mitochondrial function disruption in Wistar Han rat liver mitochondria energized with succinate assessed as State-3 level per mg of protein measured at 0.667 ug/mg of protein (reference value: 130.8 +/- 24.1 nmol/mg protein/min); format: functional
Liver microsome [7] = assay: Induction of mitochondrial function disruption in Wistar Han rat liver mitochondria energized with succinate assessed as State-3 level per mg of protein measured at 1.333 ug/mg of protein (reference value: 130.8 +/- 24.1 nmol/mg protein/min); format: functional
Hs-578T [8] = assay: Cytotoxicity against human Hs578T cells at 0.125 to 2 ug/ml incubated for 6 hrs folowed by drug wash out and fresh medium addition and measured 5 days after wash out; format: functional, cell-based
Liver microsome [9] = assay: Induction of mitochondrial function disruption in Wistar Han rat liver mitochondria energized with succinate assessed as State-4 level per mg of protein measured at 0.667 ug/mg of protein (reference value: 33.5 +/- 7.5 nmol/mg protein/min); format: functional
Hs-578T [10] = assay: Effect on Bax protein level in human Hs578T cells at 1 ug/ml after 24 hrs by Western blot analysis; format: functional, cell-based
MDA-MB-231 = assay: Cytotoxicity against human MDA-MB-231 cells assessed as reduction in cell number in glucose-free, galactose/glutamine medium after 3 to 5 days; format: functional, cell-based
Method in brief: (§1)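 Cells grown in glucose-free DMEM with galactose (1.8 g/L), L-glutamine (0.584 g/L), pyruvate and 10% FBS, forcing ATP from oxidative phosphorylation. Exposed to a dose range for 1, 3 and 5 days. Cell number read by sulforhodamine B and expressed as % of control. Mean ± SEM, 5 experiments.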

MCF7 = assay: Cytotoxicity against human MCF7 cells assessed as reduction in cell number in glucose-free, galactose/glutamine medium after 3 to 5 days; format: functional, cell-based; method in brief: as §1
[11] = Induction of apoptosis in human Hs578Bst cells assessed as distribution of mitochondrial polarization and morphology at 0.25 ug/ml after 6 hrs by confocal microscopy; format: functional, cell-based
Method in brief: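 Cells were seeded on glass coverslips and left to attach for 24 h. They were then exposed to vehicle or 0.25 μg/ml compound for 6 h. For the last 30 min they were loaded with 100 nM TMRM in saline buffer with 15 mM glucose, and the probe was kept present during imaging. Mitochondrial polarization and morphology were imaged by fluorescence microscopy, and the TMRM fluorescence standard deviation was quantified. Four independent preparations, mean ± SEM.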

Liver microsome [12] = assay: Induction of mitochondrial function disruption in Wistar Han rat liver mitochondria energized with succinate assessed as adenosine diphosphate/O ratio measured at 0.067 ug/mg of protein (reference value: 2.3 +/- 0.2 no_unit); format: functional
Liver microsome [13] = assay: Induction of mitochondrial function disruption in Wistar Han rat liver mitochondria energized with succinate assessed as State-4 level per mg of protein measured at 1.333 ug/mg of protein (reference value: 33.5 +/- 7.5 nmol/mg protein/min); format: functional
Liver microsome [14] = assay: Induction of mitochondrial function disruption in Wistar Han rat liver mitochondria energized with succinate assessed as State-4 level per mg of protein measured at 0.133 ug/mg of protein (reference value: 33.5 +/- 7.5 nmol/mg protein/min); format: functional
Hs-578T [15] = assay: Induction of apoptosis in human Hs578T cells assessed as increase in caspase 3 like activity at 1 ug/ml after 24 hrs; format: functional, cell-based
[16] = Induction of mitochondrial permeability transition pore in Wistar Han rat liver mitochondria assessed as mitochondrial swelling by spectrophotometry; format: functional
Method in brief: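 Isolated rat liver mitochondria were energized with succinate plus rotenone and pre-incubated with compound at 0.07–1.33 µg/mg protein. MPT was then triggered by one Ca2+ pulse of 40 nmol/mg protein. Swelling was followed as pseudo-absorbance at 540 nm, and amplitude is basal minus the reading 600 s after Ca2+. Cyclosporin A at 1 µM was the reference, with 6 preparations.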

Hs-578T [17] = assay: Induction of apoptosis in human Hs578T cells assessed as increase in caspase 9 like activity at 1 ug/ml after 24 hrs; format: functional, cell-based
Method in brief: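 HS578T cells were treated 24 h at 1 μg/ml. Attached and floating cells were lysed in HEPES pH 7.4/CHAPS/DTT buffer. Extract protein was incubated 2 h at 37°C with […] Ac-DEVD-pNA (caspase-3) or Ac-LEHD-pNA (caspase-9). Released p-nitroanilide was read at endpoint against a pNA calibration. Six experiments, mean ± SEM.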

Liver microsome [18] = assay: Induction of mitochondrial function disruption in Wistar Han rat liver mitochondria energized with succinate assessed as adenosine diphosphate/O ratio measured at 1.333 ug/mg of protein (reference value: 2.3 +/- 0.2 no_unit); format: functional
Liver microsome [19] = assay: Induction of mitochondrial function disruption in Wistar Han rat liver mitochondria energized with succinate assessed as adenosine diphosphate/O ratio measured at 0.133 ug/mg of protein (reference value: 2.3 +/- 0.2 no_unit); format: functional
Liver microsome [20] = assay: Induction of mitochondrial function disruption in Wistar Han rat liver mitochondria energized with succinate assessed as respiratory control ratio measured at 0.133 ug/mg of protein (reference value: 4.1 +/- 0.5 no_unit); format: functional
Liver microsome [21] = assay: Induction of mitochondrial permeability transition pore in Wistar Han rat liver mitochondria assessed as mitochondrial swelling by spectrophotometry relative to control

SMILES	Ratio (Liver microsome [1])	Ratio (Liver microsome [2])	Ratio (Liver microsome [3])	Ratio [4]	inhibition [5]	Activity (Liver microsome [6]) [nmol/min]	Activity (Liver microsome [7]) [nmol/min]	Activity (Liver microsome [9]) [nmol/min]	Activity (Hs-578T [10])	Cytotoxicity (active/inactive call) (MDA-MB-231)	inhibition (MCF7)	Activity [11]	Ratio (Liver microsome [12])	Activity (Liver microsome [13]) [nmol/min]	Activity (Liver microsome [14]) [nmol/min]	Activity (Hs-578T [15])	Activity [16]	Ratio (Liver microsome [18])	Ratio (Liver microsome [19])	Ratio (Liver microsome [20])	also measured
C=C(C)[C@@H]1CC[C@]2(COC(=O)CC[n+]3ccc(N(C)C)cc3)CC[C@]3(C)[C@H](CC[C@@H]4[C@@]5(C)CC[C@H](OC(=O)CC[n+]6ccc(N(C)C)cc6)C(C)(C)[C@@H]5CC[C@]43C)[C@@H]12.[Cl-].[Cl-]	1.8	4.6	4.1	1.6	Active	116	112	25.7	inactive	Active	Active	inactive	1.8	25.7	25.3	Active	inactive	1.8	1.7	4.1	inhibition (Hs-578T [8]): Active; Activity (Hs-578T [17]): Active
C=C(C)[C@@H]1CC[C@]2(COC(=O)C(CC)[n+]3ccc(N(C)C)cc3)CC[C@]3(C)[C@H](CC[C@@H]4[C@@]5(C)CC[C@H](OC(=O)C(CC)[n+]6ccc(N(C)C)cc6)C(C)(C)[C@@H]5CC[C@]43C)[C@@H]12 (some centres undefined)	1.6	3.1	3.2	1.6	Active	125	119	23.2	inactive	Active	Active	Active	1.6	21.5	23.7	Active	Dose-dependent effect	1.6	1.6	3	fold change (FC) (Liver microsome [21]): 5; Activity (Hs-578T [17]): Active
C=C(C)[C@@H]1CC[C@]2(COC(=O)C[n+]3ccc(N(C)C)cc3)CC[C@]3(C)[C@H](CC[C@@H]4[C@@]5(C)CC[C@H](OC(=O)C[n+]6ccc(N(C)C)cc6)C(C)(C)[C@@H]5CC[C@]43C)[C@@H]12.[Cl-].[Cl-]	2.2	4.4	4.4	2.2	Active	141	131	34.5	inactive	Active	Active	Active	2.4	34.8	34.5	Active	Dose-dependent effect	2.3	2.4	4.1	inhibition (Hs-578T [8]): Active; fold change (FC) (Liver microsome [21]): 5
C=C(C)[C@@H]1CC[C@]2(COC(=O)C[N+](C)(C)C(C)C)CC[C@]3(C)[C@H](CC[C@@H]4[C@@]5(C)CC[C@H](OC(=O)C[N+](C)(C)C(C)C)C(C)(C)[C@@H]5CC[C@]43C)[C@@H]12.[Cl-].[Cl-]	2.9	4.3	4.2	2.6	Active	116	107	28.8	inactive	Active	Active	Active	3	28.7	28.6	Active	Dose-dependent effect	2.9	3.1	4	inhibition (Hs-578T [8]): Active; fold change (FC) (Liver microsome [21]): 5; Activity (Hs-578T [17]): Active

Source: ChEMBL document CHEMBL3351723, “New derivatives of lupane triterpenoids disturb breast cancer mitochondria and induce cell death” (Bioorg Med Chem, 2014)
